Consider three compounds from ChEMBL document CHEMBL3853361 (ACS Med Chem Lett, 2016).

Active and inactive are the calls of the source.

Data set [1] is described as follows: Photostability of the compound in DMEM at 200 and 1100 uM measured after daylight exposure for 1 day by HPLC analysis. It is filed as physicochemical. Conditions: 24 h.
For data set [2], the system named is SK-MEL-28. Nature of the data set: Cytostatic activity in human SK-MEL-28 cells harboring BRAF V600E mutant at 1 and 30 uM measured after 48 hrs resazurin assay. It is filed as functional, cell-based. A general note: The colour change of resazurin is a common sign of viable cells or microbes.
Data set [3] has as its system SK-MEL-28. Nature of the data set: Growth inhibition of human SK-MEL-28 cells harboring BRAF V600E mutant measured after 48 hrs resazurin assay. Type of data set: functional, cell-based. In a few lines:
(§1)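 SKMEL28 melanoma cells (BRAF V600E-dependent) exposed to a range of compound concentrations, no UV; growth measured after 48 h incubation. Dose–response curves give GI50, TGI (concentration giving total growth inhibition) and LC50; n = 4, error bars standard deviation.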

A short description of data set [4]: Stability of the compound in DMEM assessed as thermal decomposition at 200 uM incubated in dark for 1 day by HPLC analysis. Type of data set: physicochemical. The following applies: 24 h.
A short description of data set [5]: Stability of the compound in DMSO assessed as thermal decomposition at 200 uM incubated in dark for 1 day by HPLC analysis. Conditions: 24 h. It is filed as physicochemical.
The nature of data set [6]: Photostability of the compound in DMSO at 200 uM measured after irradiation of 226 W/m2 UV-light for 5 mins by HPLC analysis. Type of data set: physicochemical.
Data set [7] is described as follows: Drug metabolism in human SK-MEL-28 cells assessed as photo-induced N-(5-amino-2-tert-butyl)-11-fluorbenzol[f]thiazol-[4,5-h]-quinazolin-10-yl)-2,6-difluorbenzolsulfonamide formation at 100 uM followed by UV-light irradiation by DAPI-staining based fluorescence microscopic analysis. Type of data set: ADME, cell-based. The following applies: sk-mel-28, 100 µM. In a few lines:
(§2)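 Fluorescence microscopy of SKMEL28 cells seeded in wells. Cells incubated with parent drug, then exposed to rising doses of 365 nm UV; green autofluorescence of the photoproduct imaged at 10× per well. Nuclei counterstained with 1 µg/mL DAPI. Controls: cells without compound given the highest UV dose.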

Data set [8] can be described thus: Half life of the compound in DMSO at 200 uM measured after irradiation of 1130 W/m2 W/m2 UV-light for 5 mins by HPLC analysis. Type of data set: physicochemical. The following applies: DMSO solution under UV irradiation.
Data set [9] in a line: Half life of the compound in DMSO at 200 uM measured after irradiation of 226 W/m2 UV-light for 5 mins by HPLC analysis. It is filed as physicochemical. Conditions: DMSO solution under UV irradiation.
Data set [10] can be described thus: Photostability of the compound in DMSO at 200 uM measured after daylight exposure for 1 day by HPLC analysis. It is filed as physicochemical. Conditions: 24 h.
Data set [11] relates to SK-MEL-28. Briefly: Growth inhibition of human SK-MEL-28 cells harboring BRAF V600E mutant preincubated for 1 hr followed by irradiation of 1.13 kW/m2 UV-light for 5 mins measured after 48 hrs resazurin assay. It is filed as functional, cell-based. In a few lines:
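SKMEL28 cells incubated 1 h with compound, then irradiated at 365 nm (1.13 kW/m2) for 5 min; growth measured 48 h after compound addition. GI50, TGI and LC50 taken from dose–response curves; n = 4, standard deviation shown.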

Data set [12] in a line: Half life of the compound in DPBS at 200 uM measured after irradiation of 1130 W/m2 UV-light for 15 mins by HPLC analysis. It is filed as physicochemical. The following applies: DPBS solution under UV irradiation.
A short description of data set [13]: Half life of the compound in DMSO at 200 uM measured after irradiation of 1130 W/m2 UV-light for 15 mins by HPLC analysis. Conditions: DMSO solution under UV irradiation. It is filed as physicochemical.
Data set [14] can be described thus: Drug uptake in nucleus of human SK-MEL-28 cells at 100 uM by DAPI-staining based fluorescence microscopic analysis. Type of data set: ADME, cell-based. The following applies: sk-mel-28, 100 µM. In a few lines:
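SKMEL28 cells incubated with compound at 100 µM and imaged for green autofluorescence by fluorescence microscopy at 60×. Nuclei counterstained with 1 µg/mL DAPI.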

Data set [15] can be described thus: Antiproliferative activity against human SK-MEL-28 cells harboring BRAF V600E mutant assessed as concentration required for total growth inhibition measured after 48 hrs resazurin assay. It is filed as functional. Conditions: SK-MEL-28, 48 h. In a few lines:
as §1

The nature of data set [16]: Drug level assessed as compound formation in DMEM using 200 uM dabrafenib measured after daylight exposure for 1 day by HPLC analysis. It is filed as physicochemical. Conditions: 24 h.
The nature of data set [17]: Drug level assessed as compound formation in DMSO using 200 uM dabrafenib measured after daylight exposure for 1 day by HPLC analysis. Type of data set: physicochemical. Conditions: 24 h.
Data set [18] has as its system SK-MEL-28. Briefly: Cytostatic activity in human SK-MEL-28 cells harboring BRAF V600E mutant at 10 and 30000 nM measured after 48 hrs resazurin assay.
A short description of data set [19]: Drug level in human SK-MEL-28 cells treated with dabrafenib at 100 uM followed by UV-light irradiation by DAPI-staining based fluorescence microscopic analysis. It is filed as ADME, cell-based. Conditions: sk-mel-28, 100 µM. In a few lines:
as §2

The nature of data set [20]: Drug level in DMEM treated with dabrafenib at 200 uM measured after irradiation of 226 W/m2 UV-light for 5 mins by HPLC analysis. Type of data set: physicochemical.
The nature of data set [21]: Drug level in DPBS treated with dabrafenib at 200 uM measured after irradiation of 1130 W/m2 UV-light for 15 mins by HPLC analysis. Type of data set: physicochemical. The following applies: 0.25 h.
Data set [22] concerns SK-MEL-28. Briefly: Cytotoxicity against human SK-MEL-28 cells harboring BRAF V600E mutant at >30000 nM measured after 48 hrs by resazurin assay.
Data set [23] can be described thus: Drug level in DMEM treated with dabrafenib at 200 uM measured after irradiation of 1130 W/m2 UV-light for 15 mins by HPLC analysis. Type of data set: physicochemical. The following applies: 0.25 h. In a few lines:
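Parent drug dissolved in DMEM cell culture medium, irradiated at 1130 W/m2, then analysed by HPLC. Peak areas converted to concentrations with calibration curves (n = 4).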

For data set [24], the target named is Serine/threonine-protein kinase B-raf (Homo sapiens, UniProt P15056, V600E). Nature of the data set: Inhibition of recombinant human N-terminal GST-6His tagged BRAF V600E mutant (417 to 766 residues) expressed in baculovirus infected Sf9 cells preincubated with substrate followed by protein and ATP addition measured after 60 mins by scintillation counter method.
Chain of Serine/threonine-protein kinase B-raf (P15056 2-766 V600E limits assumed): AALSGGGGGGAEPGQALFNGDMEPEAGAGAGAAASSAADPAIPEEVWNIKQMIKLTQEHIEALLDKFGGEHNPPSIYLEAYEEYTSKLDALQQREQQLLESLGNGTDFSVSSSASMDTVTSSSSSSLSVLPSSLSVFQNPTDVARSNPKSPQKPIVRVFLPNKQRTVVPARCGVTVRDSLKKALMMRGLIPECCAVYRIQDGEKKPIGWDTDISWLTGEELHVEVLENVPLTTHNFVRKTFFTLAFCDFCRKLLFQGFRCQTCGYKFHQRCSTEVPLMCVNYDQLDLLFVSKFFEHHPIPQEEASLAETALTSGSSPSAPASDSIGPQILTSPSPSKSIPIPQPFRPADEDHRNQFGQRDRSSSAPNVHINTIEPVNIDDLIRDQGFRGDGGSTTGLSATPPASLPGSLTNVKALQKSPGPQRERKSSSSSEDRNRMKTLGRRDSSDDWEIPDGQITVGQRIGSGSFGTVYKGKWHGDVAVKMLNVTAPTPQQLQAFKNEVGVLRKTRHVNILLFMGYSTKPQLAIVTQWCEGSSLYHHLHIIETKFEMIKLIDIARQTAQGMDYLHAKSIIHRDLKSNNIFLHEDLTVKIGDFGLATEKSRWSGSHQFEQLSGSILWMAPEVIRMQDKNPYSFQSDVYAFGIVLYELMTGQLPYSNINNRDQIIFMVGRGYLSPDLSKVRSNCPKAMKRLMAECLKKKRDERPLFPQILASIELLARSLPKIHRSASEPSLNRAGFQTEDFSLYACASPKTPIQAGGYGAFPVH

A short description of data set [25]: Photostability of the compound in DMSO assessed as photolysis at 200 uM measured after irradiation of 1130 W/m2 UV-light for 15 mins by HPLC analysis. Conditions: 0.25 h. Type of data set: physicochemical.

Consider `CC(C)(C)c1nc(-c2cccc(NS(=O)(=O)c3c(F)cccc3F)c2F)c(-c2ccnc(N)n2)s1` [DABRAFENIB], for which the Stability entry in data set [1] was “Unstable”; in data set [4] it was “Stable”; in data set [5], “Stable”; in [6] it was “Unstable”; in data set [10] it was “Unstable”. The outcome in [2] was Active. Besides, the “growth inhibition (GI)” value in data set [3] and in data set [11] was “Active” throughout. In addition, in data set [7], the Drug metabolism entry is on record as “Metabolite_Detected”. The half-life (commonly the time needed for the level to fall by half in the phase considered) at 200 µM was 0.325 min in data set [8], 1.08 min in data set [9], 2.42 min in data set [12] and 0.325 min in data set [13].

Regarding `CC(C)(C)c1nc2c(s1)c1nc(N)ncc1c1ccc(NS(=O)(=O)c3c(F)cccc3F)c(F)c12`, in [14], the Drug uptake result is given as “Active”. Besides, the TGI – broadly, the concentration at which net growth stops – in [15] turned out to be 8.9 µM. Further, the Drug metabolism entry in data set [16], in data set [17], in data set [19], in data set [20], in [21] and in [23] was “Metabolite_Detected” in each case. Further, the result in data set [18] and in [22] was Active. Moreover, in [11], the “growth inhibition (GI)” value was “Active”. The IC50 – broadly, the midpoint of a concentration-inhibition curve – in data set [24] is 280 nM. The Stability result in [25] is given as “Unstable”.

Turning to `CCCS(=O)(=O)Nc1ccc(F)c(C(=O)c2c[nH]c3ncc(-c4ccc(Cl)cc4)cc23)c1F` [VEMURAFENIB], the TGI in data set [15] amounted to 2 µM. For the same compound, the “growth inhibition (GI)” value in data set [11] is “Active”.
